# Laboratory results as given in ChEMBL document CHEMBL1139842, “Effects of azaspiracid-1, a potent cytotoxic agent, on primary neuronal cultures. A structure-activity relationship study” (J Med Chem, 2007).
# Calls of active or inactive are those of the source. No cut-off for these calls is given here.
# Legend:
# [1] = Cytotoxicity against cerebellar granule neurons by MTT assay; conditions: mouse, cerebellar granule neurone
# How it was run: (§1)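 Primary cerebellar granule cells from 7-day-old Swiss mouse cerebella, cultured 8-11 days in DMEM with 25 mM KCl and 10% fetal calf serum; cytosine arabinoside (20 µM) against glia. Compound added in culture medium for 4, 8 or 24 h (0.5-250 nM range; fragments 24 h at 250 nM). MTT (500 µg/mL, 30 min, Locke's buffer), SDS lysis, formazan absorbance at 590. Means ± SEM.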
# [2] = Increase in cytosolic calcium concentration in cerebellar granule cells in presence of calcium at 1 uM; format: functional; conditions: Mus musculus
# How it was run: (§2)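 Cultured mouse cerebellar granule cells co-loaded with Fura-2 AM (1 µM) and BCECF-AM (0.5 µM), 10 min at 37 °C, imaged by epifluorescence microscopy in a 37 °C open-bath chamber. Compound applied in calcium-free buffer (pH 7.4) before calcium was restored, or added directly in calcium-containing medium. [Ca2+]c calibrated by the Grynkiewicz method. Means ± SEM of 3-4 experiments in duplicate.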
# [3] = Cytotoxicity against cerebellar granule neurons by MTT assay after 8 hrs; design: species or system Mus musculus, Cerebellar granule neurone
# How it was run: (§3)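 Primary cerebellar granule cells from 7-day-old Swiss mice, cultured 8-11 days in KCl (25 mM) DMEM with 10% fetal calf serum and cytosine arabinoside. Exposed in culture medium to compound (0.5-250 nM range; fragments 250 nM) for 4, 8 or 24 h at 37 °C. Then MTT 500 µg/mL in Locke's buffer for 30 min, SDS lysis, formazan read at 590. IC50 given with 95% confidence intervals.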
# [4] = Decrease in intracellular pH in cerebellar granule cells in calcium free medium at 1 uM; format: functional, Mus musculus
# How it was run: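 Single-cell imaging at 37 °C in an open-bath chamber, drug buffers at pH 7.4. Compound added in calcium-free buffer, then calcium restored, or added in calcium-containing buffer. Read-out is the 490/440 excitation ratio at 530 nm emission from 25-30 cells per coverslip, converted to pH by nigericin in situ calibration (pH 6-9). Three to five independent experiments, each in duplicate.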
# COLO = assay: Cytotoxicity against cerebellar granule neurons at 250 nM by MTT assay after 4 hrs; format: functional, Mus musculus; how it was run: as §3
# [5] = Effect on intracellular pH in presence of calcium in cerebellar granule cells at 1 uM; format: functional, cell-based; conditions: Mus musculus
# How it was run: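 530-nm emission ratio at 490/440 excitation from 25-30 cells per coverslip, converted to pH by nigericin in situ calibration (pH 6-9). Tested in calcium-free medium then after calcium restoration, or in calcium-containing medium; drug buffer pH 7.4.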
# [6] = Cytotoxicity assessed as effect on viability of cerebellar granule neurons at 100 nM by MTT assay after 4 hrs; design: species or system Cerebellar granule neurone; conditions: mouse, read-out: Activity; how it was run: as §1
# [7] = Increase in cytosolic calcium concentration in cerebellar granule cell in calcium free medium at 1 uM; format: functional, cell-based; conditions: Mus musculus; how it was run: as §2
# [8] = Cytotoxicity against cerebellar granule neurons by MTT assay after 24 hrs; design: species or system Mus musculus, Cerebellar granule neurone; how it was run: as §3
# [9] = tested on: cerebellar granule cells (mouse); assay: Cytotoxicity against cerebellar granule neurons at 250 nM by MTT assay after 24 hrs
# [10] = tested on: cerebellar granule cells (mouse); assay: Increase in cytosolic calcium concentration in cerebellar granule cells in presence of calcium at 1 uM
# [11] = Mus musculus, Cerebellar granule neurone
# [12] = mouse, cerebellar granule neurone
Structure (SMILES),Activity [2],Activity [5],Activity [7],Activity ([4]; Mus musculus),Activity [9] [%],Activity [10] [nM],other results
C=C(C[C@]12C[C@@H](C)C[C@H](O1)[C@H]1O[C@]3(C[C@H]1O2)NC[C@H](C)C[C@@H]3C)[C@H]1O[C@@](O)([C@H](O)[C@@H]2C[C@H]3O[C@@]4(CC[C@]5(CC=C[C@@H](/C=C/CCC(=O)O)O5)O4)[C@H](C)C[C@H]3O2)[C@H](C)C[C@@H]1C,Active,inactive,inactive,,,,"Activity [1]: Dose-dependent effect and tde; IC50 [3, 11]: 32 nM; Activity [3, 12]: 90%; Activity [4]: -0.15; Activity (COLO): 40%; viability at 4 h, 0.1 µM [6]: 40%; IC50 [8, 11]: 0.87 nM; Activity [8, 12]: 85%"
C[C@@H]1CN[C@@]2(C[C@@H]3O[C@@]4(CC(=O)O)C[C@H](C)C[C@@H](O4)[C@@H]3O2)[C@H](C)C1,inactive,inactive,inactive,inactive,84.95,,
C=C(CO)[C@H]1O[C@@](O)([C@@H](O)[C@H]2C[C@@H]3O[C@]4(CC[C@@]5(CC=C[C@H](/C=C/CCC(=O)O)O5)O4)[C@@H](C)C[C@@H]3O2)[C@H](C)C[C@@H]1C,,,inactive,,100.57,250,
"COC(=O)[C@@H](NC(=O)C[C@@]12C[C@@H](C)C[C@H](O1)[C@H]1O[C@]3(C[C@H]1O2)NC[C@H](C)C[C@@H]3C)c1ccccc1 (single isomer, unassigned)",inactive,inactive,inactive,inactive,90.49,,
C[C@H]1C[C@H]2O[C@H](CO)C[C@H]2O[C@]12CC[C@@]1(CC=C[C@H](/C=C/CCC(=O)O)O1)O2,,,,,98.29,150,
C[C@@H]1C[C@H]2O[C@H](CO)C[C@H]2O[C@]12CC[C@@]1(CC=C[C@H](/C=C/CCC(=O)O)O1)O2,,,inactive,,102.59,130,
COC(=O)[C@H](NC(=O)C[C@]12C[C@H](C)C[C@@H](O1)[C@@H]1O[C@@]3(C[C@@H]1O2)NC[C@@H](C)C[C@H]3C)c1ccccc1,inactive,inactive,inactive,inactive,99.4,,
"C[C@H]1CN[C@]2(C[C@H]3O[C@]4(CC(=O)O)C[C@@H](C)C[C@H](O4)[C@H]3O2)[C@@H](C)C1 (single isomer, unassigned)",inactive,inactive,inactive,inactive,110.15,,
C[C@H]1C[C@@H]2O[C@@H](CO)C[C@@H]2O[C@]12CC[C@@]1(CC=C[C@H](/C=C/CCC(=O)O)O1)O2,,,,,83.66,150,
C=C(CO)[C@H]1O[C@@](O)([C@H](O)[C@@H]2C[C@H]3O[C@@]4(CC[C@]5(CC=C[C@@H](/C=C/CCC(=O)O)O5)O4)[C@H](C)C[C@H]3O2)[C@H](C)C[C@@H]1C,,,,,99.09,200,
C[C@@H]1C[C@H]2O[C@H](CO)C[C@H]2O[C@@]12CC[C@]1(CC=C[C@@H](/C=C/CCC(=O)O)O1)O2,,,inactive,,100.32,100,
COC(=O)[C@H](NC(=O)C[C@@]12C[C@@H](C)C[C@H](O1)[C@H]1O[C@]3(C[C@H]1O2)NC[C@H](C)C[C@@H]3C)c1ccccc1,inactive,inactive,inactive,inactive,99.25,,
"COC(=O)[C@@H](NC(=O)C[C@]12C[C@H](C)C[C@@H](O1)[C@@H]1O[C@@]3(C[C@@H]1O2)NC[C@@H](C)C[C@H]3C)c1ccccc1 (single isomer, unassigned)",inactive,inactive,inactive,,90.02,,
